Assay results from ChEMBL document CHEMBL3045677, “Sulfonamide-1,2,4-thiadiazole derivatives as antifungal and antibacterial agents: synthesis, biological evaluation, lipophilicity, and conformational studies” (2010).
Converted amounts (≈) assume the structure as drawn.

These compounds were tested on Escherichia coli (assay: Antibacterial activity against Escherichia coli ATCC 35210 at […] degC measured after 72 hr by microdilution method). Details: ATCC 35210, 72 h.
Format: functional
Outline: (§1)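 Bactericidal endpoint: after the 24 h broth microdilution (1.0×10⁴ CFU per well, LB broth, […] °C), wells were serially subcultured into plates of fresh broth and incubated a further 72 h. MBC was the lowest concentration with no visible growth, taken as 99.5% killing of the original inoculum.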

SMILES | MBC
COc1cc(Cc2nnc(Nc3ccc([N+](=O)[O-])cc3)s2)c(S(=O)(=O)N(C)C)cc1OC | 83.6 µM (≈ 40.1 µg/mL)

Each compound was assayed on Micrococcus flavus (assay: Antibacterial activity against Micrococcus flavus ATCC 10240 at […] degC measured after 24 hr by microdilution method). Details: ATCC 10240, 24 h.
Format: functional
Outline: (§2)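 Bacteria suspended in sterile saline at 1.0×10⁵ CFU/ml and added at 1.0×10⁴ CFU per well to LB broth with compound (1 mg/ml) in 96-well plates. Incubated 24 h at […] °C. MIC was the lowest concentration without visible growth under a binocular microscope. OD 655 nm was read against a blank and a positive control.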

MIC | SMILES
20.9 µM (≈ 10 µg/mL) | COc1cc(Cc2nnc(Nc3ccc([N+](=O)[O-])cc3)s2)c(S(=O)(=O)N(C)C)cc1OC

Each compound was assayed on Bacillus cereus (assay: Antibacterial activity against clinical isolate Bacillus cereus at […] degC measured after 72 hr by microdilution method). Details: not given.
Format: functional
Outline: as §1

SMILES | MBC
COc1cc(Cc2nnc(Nc3ccc([N+](=O)[O-])cc3)s2)c(S(=O)(=O)N(C)C)cc1OC | 20.9 µM (≈ 10 µg/mL)

The compounds below were run on Pseudomonas aeruginosa (assay: Antibacterial activity against Pseudomonas aeruginosa ATCC 27853 at […] degC measured after 72 hr by microdilution method). Details: ATCC 27853, 72 h.
Format: functional
Outline: as §1

SMILES | MBC
COc1cc(Cc2nnc(Nc3ccc([N+](=O)[O-])cc3)s2)c(S(=O)(=O)N(C)C)cc1OC | 41.8 µM (≈ 20 µg/mL)

Each compound was assayed on Proteus mirabilis (assay: Antibacterial activity against Proteus mirabilis at […] degC measured after 24 hr by microdilution method). Details: not given.
Format: functional
Outline: as §2

MIC | SMILES
41.8 µM (≈ 20 µg/mL) | COc1cc(Cc2nnc(Nc3ccc([N+](=O)[O-])cc3)s2)c(S(=O)(=O)N(C)C)cc1OC

The compounds below were run on Listeria monocytogenes (assay: Antibacterial activity against Listeria monocytogenes NCTC 7973 at […] degC measured after 24 hr by microdilution method). Details: NCTC 7973, 24 h.
Format: functional
Outline: as §2

MIC | SMILES
41.8 µM (≈ 20 µg/mL) | COc1cc(Cc2nnc(Nc3ccc([N+](=O)[O-])cc3)s2)c(S(=O)(=O)N(C)C)cc1OC

These compounds were tested on Bacillus cereus (assay: Antibacterial activity against clinical isolate Bacillus cereus at […] degC measured after 24 hr by microdilution method). Details: not given.
Format: functional
Outline: as §2

MIC | SMILES
10.5 µM (≈ 5.04 µg/mL) | COc1cc(Cc2nnc(Nc3ccc([N+](=O)[O-])cc3)s2)c(S(=O)(=O)N(C)C)cc1OC

Each compound was assayed on Staphylococcus aureus (assay: Antibacterial activity against Staphylococcus aureus ATCC 6538 at […] degC measured after 24 hr by microdilution method). Details: ATCC 6538, 24 h.
Format: functional
Outline: as §2

MIC | SMILES
41.8 µM (≈ 20 µg/mL) | COc1cc(Cc2nnc(Nc3ccc([N+](=O)[O-])cc3)s2)c(S(=O)(=O)N(C)C)cc1OC

The compounds below were run on Aspergillus fumigatus (assay: Antifungal activity against plant isolate Aspergillus fumigatus at 28 degC measured after 72 hr by microdilution method). Details: not given.
Format: functional
Outline: (§3)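 Fungi were kept on malt agar at 4 °C. Spores were washed off with sterile 0.85% saline containing 0.1% Tween 80 and adjusted to about 1.0×10⁵ per well. Compounds were dissolved in DMSO (1 mg/ml stock) and serially diluted in malt broth with inoculum in 96-well plates, 72 h at 28 °C, for MIC. MFC came from subculture into fresh broth for a further 72 h at 28 °C.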

SMILES | MFC | MIC
COc1cc(Cc2nnc(Nc3ccc([N+](=O)[O-])cc3)s2)c(S(=O)(=O)N(C)C)cc1OC | 41.8 µM (≈ 20 µg/mL) | 20.9 µM (≈ 10 µg/mL)

These compounds were tested on Fulvia fulva (assay: Antifungal activity against Passalora fulva TK5318 at 28 degC measured after 72 hr by microdilution method). Details: TK5318, 72 h.
Format: functional
Outline: as §3

MIC | SMILES | MFC
10.5 µM (≈ 5.04 µg/mL) | COc1cc(Cc2nnc(Nc3ccc([N+](=O)[O-])cc3)s2)c(S(=O)(=O)N(C)C)cc1OC | 20.9 µM (≈ 10 µg/mL)

The compounds below were run on Salmonella typhimurium (assay: Antibacterial activity against Salmonella enterica subsp. enterica serovar Typhimurium ATCC 13311 at […] degC measured after 24 hr by microdilution method). Details: ATCC 13311, 24 h.
Format: functional
Outline: as §2

MIC | SMILES
10.5 µM (≈ 5.04 µg/mL) | COc1cc(Cc2nnc(Nc3ccc([N+](=O)[O-])cc3)s2)c(S(=O)(=O)N(C)C)cc1OC

What follows are compounds tested on Micrococcus flavus (assay: Antibacterial activity against Micrococcus flavus ATCC 10240 at […] degC measured after 72 hr by microdilution method). Details: ATCC 10240, 72 h.
Format: functional
Outline: as §1

SMILES | MBC
COc1cc(Cc2nnc(Nc3ccc([N+](=O)[O-])cc3)s2)c(S(=O)(=O)N(C)C)cc1OC | 83.6 µM (≈ 40.1 µg/mL)

The compounds below were run on Proteus mirabilis (assay: Antibacterial activity against Proteus mirabilis at […] degC measured after 72 hr by microdilution method). Details: not given.
Format: functional
Outline: as §1

SMILES | MBC
COc1cc(Cc2nnc(Nc3ccc([N+](=O)[O-])cc3)s2)c(S(=O)(=O)N(C)C)cc1OC | 83.6 µM (≈ 40.1 µg/mL)

These compounds were tested on Pseudomonas aeruginosa (assay: Antibacterial activity against Pseudomonas aeruginosa ATCC 27853 at […] degC measured after 24 hr by microdilution method). Details: ATCC 27853, 24 h.
Format: functional
Outline: as §2

MIC | SMILES
15.7 µM (≈ 7.53 µg/mL) | COc1cc(Cc2nnc(Nc3ccc([N+](=O)[O-])cc3)s2)c(S(=O)(=O)N(C)C)cc1OC

Each compound was assayed on Aspergillus versicolor (assay: Antifungal activity against Aspergillus versicolor ATCC 11730 at 28 degC measured after 72 hr by microdilution method). Details: ATCC 11730, 72 h.
Format: functional
Outline: as §3

MIC | SMILES | MFC
20.9 µM (≈ 10 µg/mL) | COc1cc(Cc2nnc(Nc3ccc([N+](=O)[O-])cc3)s2)c(S(=O)(=O)N(C)C)cc1OC | 41.8 µM (≈ 20 µg/mL)

The compounds below were run on Escherichia coli (assay: Antibacterial activity against Escherichia coli ATCC 35210 at […] degC measured after 24 hr by microdilution method). Details: ATCC 35210, 24 h.
Format: functional
Outline: as §2

MIC | SMILES
20.9 µM (≈ 10 µg/mL) | COc1cc(Cc2nnc(Nc3ccc([N+](=O)[O-])cc3)s2)c(S(=O)(=O)N(C)C)cc1OC

Each compound was assayed on Penicillium ochrochloron (assay: Antifungal activity against Penicillium ochrochloron ATCC 9112 at 28 degC measured after 72 hr by microdilution method). Details: ATCC 9112, 72 h.
Format: functional
Outline: as §3

MIC | SMILES | MFC
10.9 µM (≈ 5.23 µg/mL) | COc1cc(Cc2nnc(Nc3ccc([N+](=O)[O-])cc3)s2)c(S(=O)(=O)N(C)C)cc1OC | 41.8 µM (≈ 20 µg/mL)

Each compound was assayed on Salmonella typhimurium (assay: Antibacterial activity against Salmonella enterica subsp. enterica serovar TyphimuriumATCC 13311 at […] degC measured after 72 hr by microdilution method). Details: ATCC 13311, 72 h.
Format: functional, Salmonella enterica subsp. enterica serovar Typhimurium
Outline: as §1

SMILES | MBC
COc1cc(Cc2nnc(Nc3ccc([N+](=O)[O-])cc3)s2)c(S(=O)(=O)N(C)C)cc1OC | 20.9 µM (≈ 10 µg/mL)

Each compound was assayed on Aspergillus niger (assay: Antifungal activity against Aspergillus niger ATCC 6275 at 28 degC measured after 72 hr by microdilution method). Details: ATCC 6275, 72 h.
Format: functional
Outline: as §3

MIC | SMILES | MFC
20.9 µM (≈ 10 µg/mL) | COc1cc(Cc2nnc(Nc3ccc([N+](=O)[O-])cc3)s2)c(S(=O)(=O)N(C)C)cc1OC | 41.8 µM (≈ 20 µg/mL)

The compounds below were run on Talaromyces funiculosus (assay: Antifungal activity against Talaromyces funiculosus ATCC 36839 at 28 degC measured after 72 hr by microdilution method). Details: ATCC 36839, 72 h.
Format: functional
Outline: as §3

MIC | SMILES | MFC
10.5 µM (≈ 5.04 µg/mL) | COc1cc(Cc2nnc(Nc3ccc([N+](=O)[O-])cc3)s2)c(S(=O)(=O)N(C)C)cc1OC | 20.9 µM (≈ 10 µg/mL)

What follows are compounds tested on Trichoderma viride (assay: Antifungal activity against Hypocrea rufa IAM 5061 at 28 degC measured after 72 hr by microdilution method). Details: IAM 5061, 72 h.
Format: functional
Outline: as §3

MIC | SMILES | MFC
10.5 µM (≈ 5.04 µg/mL) | COc1cc(Cc2nnc(Nc3ccc([N+](=O)[O-])cc3)s2)c(S(=O)(=O)N(C)C)cc1OC | 20.9 µM (≈ 10 µg/mL)

These compounds were tested on Staphylococcus aureus (assay: Antibacterial activity against Staphylococcus aureus ATCC 6538 at […] degC measured after 72 hr by microdilution method). Details: ATCC 6538, 72 h.
Format: functional
Outline: as §1

SMILES | MBC
COc1cc(Cc2nnc(Nc3ccc([N+](=O)[O-])cc3)s2)c(S(=O)(=O)N(C)C)cc1OC | 83.6 µM (≈ 40.1 µg/mL)

The compounds below were run on Aspergillus flavus (assay: Antifungal activity against Aspergillus flavus ATCC 9643 at 28 degC measured after 72 hr by microdilution method). Details: ATCC 9643, 72 h.
Format: functional
Outline: as §3

MIC | SMILES | MFC
20.9 µM (≈ 10 µg/mL) | COc1cc(Cc2nnc(Nc3ccc([N+](=O)[O-])cc3)s2)c(S(=O)(=O)N(C)C)cc1OC | 41.8 µM (≈ 20 µg/mL)

These compounds were tested on Listeria monocytogenes (assay: Antibacterial activity against Listeria monocytogenes NCTC 7973 at […] degC measured after 72 hr by microdilution method). Details: NCTC 7973, 72 h.
Format: functional
Outline: as §1

SMILES | MBC
COc1cc(Cc2nnc(Nc3ccc([N+](=O)[O-])cc3)s2)c(S(=O)(=O)N(C)C)cc1OC | 83.6 µM (≈ 40.1 µg/mL)
